Measurements gathered from unrelated publications.
Lines come from different studies, so protocols differ.
BRD3 BD1: Bromodomain-containing protein 3, BD1 (BRD3, Homo sapiens, UniProt Q15059)
PDE5A: cGMP-specific 3',5'-cyclic phosphodiesterase (PDE5A, Homo sapiens, UniProt O76074)
KDM1A: Lysine-specific histone demethylase 1A (KDM1A, Homo sapiens, UniProt O60341)

| SMILES | target | test | setting | endpoint | value |
| --- | --- | --- | --- | --- | --- |
| Oc1ccc(-c2nc(-c3ccncc3)c(-c3ccc(F)cc3)[nH]2)cc1 | BRD3 BD1 | thermal stability, DSF | 10 µM | ΔTm | 0.72 °C |
| COc1ccc([C@H]2c3[nH]c4ccccc4c3C[C@@H]3C(=O)N(C(C)(C)C)C(=O)N23)cc1OC | PDE5A | enzyme activity, inhibitor, FP | 50 µM | inhibition | 52% |
| COc1cc(Cl)c(C(=O)N[C@@H](CN[C@H]2CC[C@@H](N)CC2)Cc2ccc(C#N)cc2)cc1-c1ccc(CN[C@H](C)c2ccc(C)cc2)o1 | Testis-specific serine/threonine-protein kinase 4 (TSSK4, Homo sapiens, UniProt Q6SA08) | enzyme activity, inhibitor | 1 µM | remaining activity | 98% |
| O=C(c1ccc(F)cc1)N(Cc1ccccc1)C1CCCCC1 | Endothelin-1 receptor (EDNRA, Homo sapiens, UniProt P25101) | cell-free assay | 10 µM | inhibition | 0% |
| CN1CCN(C(=O)[C@H](CCCN[C@@H]2C[C@H]2c2ccc(F)cc2)NC(=O)c2ccc(-n3ccnn3)cc2)CC1 | KDM1A | enzyme activity, inhibitor | – | kinact | 0.018 s⁻¹ |
| NS(=O)(=O)c1ccc(Nc2nc(-c3ccc(F)cc3)c3ccccc3n2)cc1 | BRD3 BD1 | binding, competition with immobilised ligand | 1 µM | remaining binding | 1% |
| Cc1cnc(Nc2ccc(OCCN3CCCC3)cc2)nc1Nc1cccc(S(=O)(=O)NC(C)(C)C)c1 | ATPase family AAA domain-containing protein 2B (ATAD2B, Homo sapiens, UniProt Q9ULI0) | thermal stability, DSF | 10 µM | ΔTm | -0.06 °C |
| CC(C)(C)N1C(=O)[C@H]2Cc3c([nH]c4ccccc34)[C@H](c3cccnc3)N2C1=O | PDE5A | enzyme activity, inhibitor, FP | 50 µM | inhibition | 89% |
| Nc1ncnc2occ(-c3ccc(NC(=O)Nc4cc(C(F)(F)F)ccc4F)cc3)c12 | Cyclin-dependent kinase 15 (CDK15, Homo sapiens, UniProt Q96Q40) | cell-free assay, inhibitor | 20 µM | remaining signal | 1.1% |
| CC(=O)N[C@H](C(=O)N[C@H](C(=O)N[C@@H](Cc1ccccc1)C(=O)N[C@H](C(=O)N[C@@H](CO)C(=O)N[C@@H](Cc1c[nH]c2ccccc12)C(=O)N[C@@H](CCC(=O)O)C(=O)N[C@@H](CCC(=O)O)C(=O)N[C@@H](Cc1ccc(O)cc1)C(=O)N[C@@H](CC(C)C)C(=O)N[C@@H](CC(=O)O)C(=O)N[C@@H](Cc1c[nH]c2ccccc12)C(=O)N[C@H](C(N)=O)C(C)C)[C@@H](C)O)C(C)C)[C@@H](C)O | Proprotein convertase subtilisin/kexin type 9 (PCSK9, Homo sapiens, UniProt Q8NBP7) | binding, SPR | – | koff | 0.173 s⁻¹ |
| O=C(O)c1ccc(CN2CCC(CN[C@@H]3C[C@H]3c3ccccc3)CC2)cc1 | KDM1A | enzyme activity, inhibitor | – | kinact | 0.013 s⁻¹ |
| C[S+]([O-])c1ccc(-c2nc(-c3ccncc3)c(-c3ccc(F)cc3)[nH]2)cc1 (stereo not shown) | BRD3 BD1 | thermal stability, DSF | 10 µM | ΔTm | 1.43 °C |
| Cc1cc2c(cc1N1C(=O)c3cccc4c(Cl)ccc(c34)C1=O)n(C)c(=O)n2C | Bromodomain-containing protein 3, BD2 (BRD3, Homo sapiens, UniProt Q15059) | thermal stability, DSF | 10 µM | ΔTm | 0.1 °C |
